In brackets after ≈: the same amount, converted by molar mass. Activity calls are given as the source filed them. The calls are words filed in the database; no cut-off is given here.
Tests used:
Staphylococcus aureus [1] = assay: Antibacterial activity against methicillin sensitive Staphylococcus aureus UAMS1; type: functional
Summary of the method: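 Broth microdilution in Mueller Hinton broth; DMSO stocks (12.8 mg/mL) serially diluted, 2 µL added per well, giving up to 256 µg/mL. Inoculum grown at 37 °C, 200 rpm to OD600 0.18, diluted to final 3x10^5 cells/mL, count confirmed by plating. Technical duplicate; 16-24 h at 37 °C; MIC = lowest concentration with visual growth inhibition.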

Staphylococcus aureus [2] = assay: Potency index, ratio of albocycline MIC to test compound MIC for methicillin resistant Staphylococcus aureus USA300; type: functional
Staphylococcus aureus [3] = assay: Antibacterial activity against methicillin resistant Staphylococcus aureus USA300; type: functional
Summary of the method: (§1)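 Broth microdilution MIC in Mueller Hinton broth. Stocks 12.8 mg/mL in DMSO, serially diluted twofold, 2 µL added per well (top final 256 µg/mL). Inoculum grown at 37 °C, 200 rpm to OD600 0.18, then diluted to 3x10^5 cells/mL final, checked by plate count. Incubated 16-24 h at 37 °C, technical duplicates. MIC read as lowest concentration with visible growth inhibition.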

Pseudomonas aeruginosa = assay: Antibacterial activity against Pseudomonas aeruginosa; type: functional, organism-based
Summary of the method: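 Twofold serial dilutions in 96-well microtiter plates from a 10 mg/mL DMSO starting concentration; DMSO solvent control, kanamycin positive control. Wells inoculated with 1:100 dilution of overnight cultures (P. aeruginosa strain PA10). Incubated 37 °C for 24 h; MIC scored as lowest well showing growth inhibition.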

Acinetobacter baumannii = assay: Antibacterial activity against Acinetobacter baumannii; type: functional, organism-based
Escherichia coli = assay: Antibacterial activity against Escherichia coli; type: functional, organism-based
Staphylococcus aureus [4] = assay: Antibacterial activity against vancomycin-resistant Staphylococcus aureus; type: functional; summary of the method: as §1
Staphylococcus aureus [5] = assay: Antibacterial activity against vancomycin-intermediate Staphylococcus aureus; type: functional; summary of the method: as §1
Staphylococcus aureus [6] = assay: Antibacterial activity against methicillin resistant Staphylococcus aureus; type: functional; summary of the method: as §1

| SMILES | MIC (Staphylococcus aureus [1]) | MIC (Staphylococcus aureus [3]) | also measured |
| --- | --- | --- | --- |
| C#CCO[C@@]1(C)/C=C/C(=O)O[C@H](C)[C@@H](C)CC/C=C(\C)[C@@H](OC)/C=C/1 | > 256 µg/mL |  |  |
| CO[C@H]1/C=C/[C@@](C)(O)/C=C/C(=O)O[C@H](C)[C@@H](C)CC/C=C/1CO | 32 µg/mL (≈ 98.6 µM) |  |  |
| COC/C1=C\CC[C@H](C)[C@@H](C)OC(=O)/C=C/[C@](C)(O)/C=C/[C@@H]1OC | 128 µg/mL (≈ 378 µM) |  |  |
| CO[C@H]1/C=C/[C@@](C)(OC(=O)c2ccc(F)cc2)/C=C/C(=O)O[C@H](C)[C@@H](C)CC/C=C/1C | 1 µg/mL (≈ 2.32 µM) | 1 µg/mL (≈ 2.32 µM) | Ratio (Staphylococcus aureus [2]): 2 |
| CO[C@H]1/C=C/[C@@](C)(O)C(SCCN)CC(=O)O[C@H](C)[C@@H](C)CC/C=C/1C (mixture of isomers) | 128 µg/mL | 256 µg/mL | Activity (Pseudomonas aeruginosa): inactive; Activity (Acinetobacter baumannii): inactive; Activity (Escherichia coli): inactive |
| CO[C@H]1/C=C/[C@@](C)(O)/C=C/C(=O)O[C@H](C)[C@@H](C)CC/C=C/1C | 2 µg/mL (≈ 6.48 µM) | 2 µg/mL (≈ 6.48 µM) | MIC (Staphylococcus aureus [4]): 0.5 µg/mL (≈ 1.62 µM); MIC (Staphylococcus aureus [5]): 0.5 µg/mL (≈ 1.62 µM); MIC (Staphylococcus aureus [6]): 0.5 µg/mL (≈ 1.62 µM) |
| CO[C@H]1/C=C/[C@@](C)(O)/C=C/C(=O)O[C@H](C)[C@@H](C)CC/C=C/1COP(=O)(Oc1ccccc1)Oc1ccccc1 | > 256 µg/mL | > 256 µg/mL |  |
| C/C1=C\CC[C@H](C)[C@@H](C)OC(=O)/C=C/[C@](C)(O)/C=C/[C@@H]1O | 8 µg/mL (≈ 27.2 µM) | 4 µg/mL (≈ 13.6 µM) |  |
| CO[C@H]1/C=C/[C@@](C)(O)/C=C/C(=O)O[C@H](C)[C@@H](C)CC/C=C/1C=O | 32 µg/mL (≈ 99.3 µM) |  |  |

— ChEMBL document CHEMBL4665767, “Synthesis and biological evaluation of semi-synthetic albocycline analogs” (2020)
